Measured values gathered from unrelated publications.
Target: Tyrosine-protein kinase CSK (CSK, Homo sapiens, UniProt P41240)

COc1cc(/C=C/C(=O)CC(=O)/C=C/c2ccc(O)c(OC)c2)ccc1O
activity vs control (enzyme activity, inhibitor; 1 µM): 78%

C#Cc1cccc(Nc2ncnc3cc(OCCOC)c(OCCOC)cc23)c1
remaining signal (cell-free assay, inhibitor; 0.5 µM): 100%

FC(F)(F)Oc1cccc(-c2cnc3ccc(-c4ccncc4)nn23)c1
activity vs control (enzyme activity, inhibitor, radiometric; 5 µM): 100%

COc1cc2nccc(Oc3ccc(NC(=O)c4c5n(n(-c6ccc(F)cc6)c4=O)CCCC5)cc3)c2cc1OC
inhibition (enzyme activity, inhibitor; 0.1 µM): 2%

C[C@@H]1CN(c2cc(-c3nn(C)c4ccc(OC5(C)CC5)cc34)ncn2)C[C@H](C)O1
remaining binding (cell-free assay, competition with immobilised ligand; 1 µM): 100%

Cc1nc(Nc2ncc(C(=O)Nc3c(C)cccc3Cl)s2)cc(N2CCN(CCO)CC2)n1
activity vs control (enzyme activity, inhibitor; 0.5 µM): 7.11%

CC(C)(O)[C@H]1CC[C@H](Nc2ccc3ncc(-c4cccc(C(F)(F)F)c4)n3n2)CC1
remaining activity (enzyme activity, inhibitor; 1 µM): 95.3%

CS(=O)(=O)Nc1cccc(-c2csc(NC(=O)CSc3nc4nccnc4c(=O)n3CCc3ccccc3)n2)c1
inhibition (enzyme activity, inhibitor; 10 µM): 4%

CNC(=O)c1cc(Oc2ccc(NC(=O)Nc3ccc(Cl)c(C(F)(F)F)c3)cc2)ccn1
inhibition (enzyme activity, inhibitor; 0.3 µM): -7%

COc1cc2ncnc(Nc3ccc(Oc4ccccc4)c(C)c3C)c2cc1OC
inhibition (enzyme activity, inhibitor; 1 µM): 49%

CC(C)(C)c1nc(-c2cccc(NS(=O)(=O)c3c(F)cccc3F)c2F)c(-c2ccnc(N)n2)s1
remaining activity (enzyme activity, inhibitor, radiometric; 1 µM): 34%

COc1ccc2cc(OCC3(C(=O)O)CN(C(=O)c4ccc(F)cc4)C3)ccc2c1
remaining binding (cell-free assay, competition with immobilised ligand; 1 µM): 100%

O=C1NC(=O)c2cc(Nc3ccc(F)cc3)c(Nc3ccc(F)cc3)cc21
remaining activity (enzyme activity, inhibitor; 0.5 µM): 92%

Cc1ccc(Nc2nccc(N(C)c3ccc4c(C)n(C)nc4c3)n2)cc1S(N)(=O)=O
inhibition (enzyme activity, inhibitor; 0.3 µM): -6%

Cc1sc(C(=O)NC2COC2)cc1-n1cc(NC(=O)Nc2c(F)cccc2Cl)cn1
remaining activity (enzyme activity, inhibitor; 10 µM): 98%

Oc1ccc(-c2nc(-c3ccncc3)c(-c3ccc(F)cc3)[nH]2)cc1
remaining activity (enzyme activity, inhibitor; 0.5 µM): 93.7%

Cc1ccc(C(=O)NCc2ccsc2)cc1C#Cc1cn(C(C)C)c2ncnc(N)c12
activity vs control (enzyme activity, inhibitor; 1 µM): 26%

Nc1ncnc2occ(-c3ccc(NC(=O)Nc4cc(C(F)(F)F)ccc4F)cc3)c12
remaining activity (enzyme activity, inhibitor; 20 µM): 2%

Nc1nc(Nc2ccccc2)sc1C(=O)c1c(F)cccc1F
remaining activity (enzyme activity, inhibitor; 10 µM): 90%

COc1cc(Nc2cnc(C#N)c(O[C@H](C)CN(C)C)n2)ncc1-c1cnn(C)c1
remaining activity (enzyme activity, inhibitor, radiometric; 10 µM): 94%

Cn1c(=O)n(-c2ccc(C(C)(C)C#N)cc2)c2c3cc(-c4cnc5ccccc5c4)ccc3ncc21
remaining activity (enzyme activity, inhibitor; 10 µM): 100%

Cn1nc(C(F)(F)F)cc1-c1cnc(N2CCc3cc(S(=O)(=O)Nc4c(F)cc(Cl)cc4F)cc(N4CCCC4=O)c32)nc1
remaining binding (cell-free assay, competition with immobilised ligand; 1 µM): 93%

CC(C)(C)C(=O)c1sc(NC2CCCCC2)nc1N
remaining activity (enzyme activity, inhibitor; 10 µM): 98%

CO[C@@H](C)c1c(Nc2ccc([C@H](N(C)C(=O)C3CCS(=O)(=O)CC3)C(F)(F)F)cc2)cnc2cc(Cl)nn12
remaining binding (cell-free assay, competition with immobilised ligand; 1 µM): 100%

CC/C(=N\NC(=O)NCc1cccc(O)c1)c1ccc(O)c(C)c1O
inhibition (enzyme activity, inhibitor; 0.1 µM): -4.9%

Cn1nc(C(=O)NCc2ccc(C(=O)O)cc2)cc1-c1ccc2[nH]ccc2c1
remaining binding (cell-free assay, competition with immobilised ligand; 0.1 µM): 94%

CCN(CC)CCNC(=O)c1c(C)[nH]c(/C=C2\C(=O)Nc3ccc(F)cc32)c1C
inhibition (enzyme activity, inhibitor; 0.3 µM): -8%

COc1cc(-c2cn(C3CCc4ccccc4N(CC(F)(F)F)C3=O)nn2)ccc1-n1ccc(C)n1 (stereo not drawn)
remaining binding (cell-free assay, competition with immobilised ligand; 1 µM): 100%

c1nc2c(Nc3ccc4c(c3)OCCO4)nc(Nc3ccc4c(c3)OCCO4)nc2[nH]1
activity vs control (enzyme activity, inhibitor; 10 µM): 18%

C[C@H](c1cccc(C#N)c1)n1cc(Cl)cc(C(N)=O)c1=N
remaining binding (cell-free assay, competition with immobilised ligand; 1 µM): 100%

O=C(Nc1cnn(-c2csc(C(=O)NC3COC3)c2)c1)Nc1c(F)cccc1Cl
remaining activity (enzyme activity, inhibitor; 5 µM): 97.5%

Cc1c[nH]c2nccc(Oc3c(F)cc(Nc4cc(Cl)nc(N)n4)cc3F)c12
remaining binding (cell-free assay, competition with immobilised ligand; 0.1 µM): 87%

CNc1cc(Oc2cc(C(=O)Nc3cc(N4CCN(C)CC4)cc(C(F)(F)F)c3)ccc2C)ncn1
inhibition (target engagement in cells, inhibitor, chemoproteomics; Huh-7; 1 µM): -15%
